Screens deposited in PubChem BioAssay by Broad Institute.
Sampled rows, rich in hits. Any-hit rate of the full collection: about 2.6%.
SR-BI DiI-HDL act – activators of SR-BI mediated HDL lipid uptake; activation, % at 12.5 µM; CHO ldlA[mSR-BI] cells, DiI-HDL uptake fluorescence, 3 h; 100 = double the neutral-control signal; AID 504775; 0.096% of 320,000 active;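 active means mean replicate activation of at least 60% and every replicate at or above 60%; inconclusive means mean or all-replicate condition met, but not both; inactive means mean below 60% and not all replicates reaching 60%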;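 further: 0% = median plate neutral-control signal and 100% = twice that signal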
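system = CHO ldlA[mSR-BI] cells, LDL receptor-null, SR-BI overexpressing | medium = Ham's F12 with 0.5% BSA, HEPES 25 mM, pH 7.4 | probe or stimulus = DiI-HDL 10 µg/mL | compound dosing = single-point compound dose | incubation = compound exposure 3 h, 37 °C | technique = DiI fluorescence, bottom read | read-out = cell-associated DiI fluorescence as measure of HDL uptake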
dFosB activator – mouse delta FosB homodimer activation. purified delta FosB, TAMRA-CDK5 oligo fluorescence polarization; percent of positive-control signal above neutral wells. P13346. 0.99% of 340,000 active. activation, % at 25 µM;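 active means mean activation above about 17%, with every replicate also reaching it, limit read from the data, passing the limit was not always enough; inconclusive means only one of the two conditions met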
Target sequence (P13346 whole entry, looked up): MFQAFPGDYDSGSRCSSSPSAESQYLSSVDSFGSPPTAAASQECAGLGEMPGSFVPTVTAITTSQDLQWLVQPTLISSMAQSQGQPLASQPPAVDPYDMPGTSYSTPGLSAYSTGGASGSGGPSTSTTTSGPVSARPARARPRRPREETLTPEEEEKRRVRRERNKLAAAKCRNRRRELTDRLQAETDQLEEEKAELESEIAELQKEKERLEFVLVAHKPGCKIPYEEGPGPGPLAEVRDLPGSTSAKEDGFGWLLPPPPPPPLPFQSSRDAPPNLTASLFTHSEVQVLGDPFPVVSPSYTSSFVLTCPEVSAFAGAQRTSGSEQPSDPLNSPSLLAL
PvdQ acylase – P. aeruginosa PvdQ acylase inhibition | 0.063% of 340,000 active | inhibition, % at 10 µM | purified PvdQ acylase, fluorescence plate reader; in the data active means inhibition above about 30%, passing the limit was not always enough; inconclusive means no clear call, values can overlap the other calls;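 further: 0% = vehicle neutral wells and 100% = reference inhibitor wells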
rRNA inh HTS – inhibitors of bacterial rRNA selective over humanized ribosomes; GFP signal change (wild-type ribosome), % (test concentration not listed); E. coli WT GFP vs humanized-ribosome RFP mutants, fluorescence, 24 h; hits give low values; DMSO median 0, no signal -100; AID 720706; 1.6% of 350,000 active;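 active means significant combined selectivity score with lowered wild-type GFP, culture density cut under 30%, mutant RFP and density less affected; inactive means any of these conditions unmet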
XiGFP reactiv – activators of X-chromosome reactivation in mouse fibroblasts; XiGFP mouse fibroblasts, % GFP-positive cells imaging, 3 d; cells co-treated with 5-aza-dC sensitizer; scaled so ellipticine positive control = 100%; 0.055% of 360,000 active; activation, % at 7.58 µM;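 active means mean normalized replicate activation at least 10% and every replicate at or above 10%; inconclusive means only one of the two criteria met; inactive means mean below 10% and not all replicates reach 10%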;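 further: 0% = median of on-plate neutral control wells and 100% = ellipticine 6 µM median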
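Assay system: SV40-immortalized XiGFP fibroblast cells, line 68-5-11; buffer or medium: DMEM plus 5-aza-dC sensitizer; compound: one concentration, pinned; timing: compounds 3 days, fix/stain 15 min at room temperature; benchmarks: positive control ellipticine, 6 µM final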
SR-BI DiI inh – mouse SR-BI HDL lipid transfer inhibition. 0.96% of 320,000 active. AID 488896. ldlA[mSR-BI] CHO cells, DiI-HDL uptake fluorescence, 3 h. inhibition, % at 12.5 µM;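 active means mean replicate inhibition of at least 70% and a set share of replicates each scoring 70 or more; inconclusive means meets just one of the two criteria; inactive means fails both criteria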;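 further: 0% = median of neutral control wells and 100% = median of positive control wells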
* marks the source's active call; other numbers are inactive results; ? = inconclusive; . = no result shown; ! = a repeat was not active.

SMILES | SR-BI DiI-HDL act | dFosB activator | PvdQ acylase | rRNA inh HTS | XiGFP reactiv | SR-BI DiI inh
COc1ccc(C(=O)C(CN2CCOCC2)c2ccccc2)cc1 (stereo unspecified) | -9 | 0 | 19 | -50* | . | 9
N#C/C(=C\c1ccncc1)c1nc2ccccc2o1 | . | . | . | 2 | 0 | .
Cc1ccccc1OCc1nnc(SCC(=O)Nc2ccc3c(c2)OCO3)n1C | 23 | -5 | 2 | 5 | . | -23
Cc1nc(N2CCCCC2)c2c(C)c(C(=O)Nc3ccc4c(c3)OCCO4)sc2n1 | -77 | 1 | 16 | -11 | 0 | 77*
COc1ccccc1NS(=O)(=O)c1cccc(C(=O)N/N=C/c2c(C)nn(-c3ccccc3)c2N2CCCC2)c1 | -71 | -13 | 8 | 0 | 0 | ?
O=C(Nc1nc(-c2ccc(S(=O)(=O)N3CCOCC3)cc2)cs1)c1ccccc1 | -53 | -1 | 0 | 1 | 0 | 53
COc1ccc(/C=N/N(C(C)=O)c2nc(-c3ccc(C)cc3)cs2)cc1 | -37 | 3 | -9 | . | . | 37
CC1=CC2=NC(=O)/C(=C/c3cccn3Cc3ccccc3)C(=N)N2O1 | -27 | -20 | -6 | -35* | 0 | 27
CCc1cc(=O)oc2c(CNC(Cc3ccccc3)C(=O)O)c(O)ccc12 (stereo unspecified) | . | . | . | 14 | 0 | .
CCOC(=O)N1CCC(N(CCN(C)C)C(=S)Nc2cccc(OC)c2)CC1 | 11 | 0 | -4 | 12 | 0 | -11
COc1ccccc1N1CCN(C(=O)COc2cccc(C)c2C)CC1 | . | -5 | 5 | -18 | 0 | .
CC(=O)COc1ccc2c3c(c(=O)oc2c1C)CCCCC3 | -12 | -6 | -22 | . | . | 12
COc1cc2c(cc1OC)C1=CC(=O)C(=O)N1C(C)(C)C2 | 9 | -6 | -1 | 81 | 0 | -9
O=C(Nc1ccccc1)c1sc2cc(C(F)(F)F)cnc2c1-c1cccs1 | -71 | -4 | -9 | . | . | 71*
COC(=O)c1c(-c2ccc(OC)cc2)sc2cc(OC)c(OC)cc12 | -55 | -2 | -18 | -24* | 0 | 55
CCC(=O)N1C[C@H](C)[C@@H](OC)CN(C)C(=O)c2ccc(NC(=O)C3CCCCC3)cc2OC[C@@H]1C | . | . | . | -3 | 1 | .
O=C(NC(=S)N1CCCc2ccccc21)c1ccco1 | 26 | -18 | -3 | -3 | 0 | -26
Cc1ccc(C)c(N2CN(CCC3=CCCCC3)CNC2=S)c1 | -11 | 2 | 18 | -28* | 0 | 11
CC1CCN(Cc2c(C(=O)N/N=C/c3ccccc3O)nnn2-c2nonc2N)CC1 | -15 | 21* | -14 | 3 | 0 | 15
CCCCOC(=O)C1CN(c2ccccc2)N=C1C(C)=O (stereo unspecified) | 4 | -4 | -18 | -32* | 0 | -4
COc1ccc(CC(=O)Nc2cccc(S(=O)(=O)N3CCCC3)c2)cc1OC | -10 | -7 | -16 | . | 0 | 10
N#Cc1ccsc1NC(=O)CSc1nnnn1-c1ccc(O)cc1 | . | -7 | 5 | -26* | 0 | .
O=C1[C@@H]2Cc3c([nH]c4ccccc34)C(c3ccccc3)N2C(=O)CN1CCO (stereo partly specified) | -28 | -1 | -5 | 16 | 0 | 28
CCc1ccc2nc(N(CCN(C)C)C(=O)c3ccc4ccccc4c3)sc2c1 | -7 | 22* | -5 | . | . | 7
COC(=O)C1=CN(C(C)c2ccccc2)C=C(C(=O)OC)C1c1cc(OC)c(OC)c(OC)c1 (stereo unspecified) | 25 | -8 | -7 | -22* | 0 | -25
SMILES | SR-BI DiI-HDL act | dFosB activator | PvdQ acylase | rRNA inh HTS | XiGFP reactiv | SR-BI DiI inh
Oc1ccc(/C=N/Nc2ccnc3cc(Cl)ccc23)cc1O | -30 | 109* | -6 | -26 | 0 | 30
O=[N+]([O-])c1ccc(N2CCN(c3ccccc3)CC2)cc1 | -30 | -7 | -5 | 18 | 0 | 30
C(=N\Nc1nc2ccccc2[nH]1)/c1ccccc1 | -5 | -1 | -1 | -53 | 0 | 5
N#Cc1c(Cl)cccc1Oc1ccc(S(=O)(=O)Nc2ccccc2)cc1 | 4 | -8 | -8 | -28* | 0 | -4
O=C1NC(=O)/C(=C/c2ccc(OS(=O)(=O)c3ccc(F)cc3F)cc2)N1 | -3 | -10 | -17 | -26* | 2 | 3
O=C1C=CC(=C(c2ccc(O)cc2)c2ccc(O)cc2)C=C1 | -1 | -13 | -4 | -50*! | 0 | 1
CN(C)/C=N/c1ncc(C(=O)c2ccccc2)s1 | 24 | -1 | 9 | . | . | -24
CCC(C)Sc1ccc(-c2nc3cc(C)ccn3c2NC2CCCCC2)cc1 (stereo unspecified) | -81 | 9 | -5 | -7 | 0 | 81*
CCCC(=O)N1CC2(CN(C(=O)C3CC3)C2)c2c(n(C)c3cc(OC)ccc23)[C@@H]1CO | . | . | . | 3 | 0 | .
COc1cc2c(cc1NC(=O)CCC(=O)O)oc1ccccc12 | 18 | 3 | -1 | -11 | 0 | -18
O=C(CNC(=O)c1ccccc1F)N/N=C/c1cc(Br)ccc1OC(=O)/C=C/c1ccco1 | -33 | 7 | 1 | . | 0 | 33
O=C(OCc1ccccc1)c1cccc(-c2nnc(-c3ccccc3)o2)c1 | 62* | -23 | 1 | . | . | -62
COc1ccc(CN(C)CC(=O)Nc2cccc3ccccc23)cc1F | . | -10 | -27 | -15 | 0 | .
COc1cc(OC)cc(C(=O)NNC(=O)c2cc3ccccc3cc2O)c1 | -114 | 11 | -18 | -10 | 0 | 114*
CCC1(c2ccccc2)NC(=O)N(CC(=O)NCC2COc3ccccc3O2)C1=O (stereo unspecified) | -8 | -2 | -17 | 0 | 0 | 8
CN1C=C/C(=C\c2cc[n+](C)c3ccccc23)c2ccccc21 | 18 | 38* | -11 | -16 | 0 | -18
CC(=O)c1sc(NC(=O)c2ccccc2F)nc1-c1ccccc1 | -6 | -11 | 13 | -12 | 0 | 6
CCC1CCCCN1CCCNC(=O)C1CCC(=O)N1Cc1ccc(C)cc1 (stereo unspecified) | 16 | 16* | 1 | . | . | -16
O=C(COc1ccccc1)NCCSCc1ccco1 | 2 | 2 | 18 | . | . | -2
Cc1ccc(C(=O)N/C(=C/c2ccc(-c3cccc([N+](=O)[O-])c3)o2)C(=O)NC(C)(C)C)cc1 | -52 | -6 | -22 | 0 | 0 | 52
COc1ccc(-c2csc3ncn(-c4ccccc4OC)c(=O)c23)cc1OC | -31 | -10 | -3 | -26* | 0 | 31
COc1ccc(C(=O)O)cc1S(=O)(=O)N(CCc1ccccc1)Cc1ccccc1 | 5 | 0 | -4 | -36* | 0 | -5
CCCNC(=O)c1c(NC(=O)C2COc3ccccc3O2)sc2c1CCCC2 (stereo unspecified) | -12 | -4 | -4 | . | . | 12
O=C1C=C(c2ccc(F)cc2OCc2ccccc2)C[C@@H](c2ccc(F)cc2)C1 | -75 | 0 | -21 | 13 | 0 | 75*
